The list is not random: actives were taken first. Their share in the collection is about 3.7%.
KCNK3 block – human KCNK3 channel inhibitors, primary screen, CHO cells, FluxOR thallium flux, B-score; Potassium channel subfamily K member 3 (Homo sapiens), O14649; FluxOR fluorescence; hits give low values; B-score at 10 µM; hit rate 0.84% among 340,000;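 active = B-score under library mean minus 4 SD, starting fluorescence ratio at most library mean plus 5 SD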;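 also: more negative B-score means stronger inhibition of thallium flux through KCNK3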
KCNQ1 act – potentiators or activators of KCNQ1 channel, primary screen, cell-based, thallium flux, high-throughput; hit rate 0.35% among 310,000; CHO-K1 KCNQ1, thallium flux FluxOR fluorescence; hits give high values; B-score at 10 µM; AID 2648, 2010;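 active = fluorescence ratio B-score, a plate-corrected score, at least three library SD, with initial intensity B-score within 5 SD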
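System: Stable KCNQ1 CHO-K1 line | Incubation: 90 min dye loading and 20 min compound exposure, both at room temperature | Measure: Ratio B score | Medium: Assay buffer for compound exposure, DMSO matched across wells | Compound dosing: Single-concentration screen | Probe or stimulus: K+/Tl+ depolarizing stimulus | Measured by: Kinetic FluxOR fluorescence, 10 s baseline plus 110 s post-stimulus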
KCNK9 inh – KCNK9 potassium channel inhibitors, primary screen, HEK293 cells, thallium flux; Potassium channel subfamily K member 9 (Homo sapiens), Q9NPC2; B-score at 10 µM; FluxOR thallium flux fluorescence; hits give low values; hit rate 1.2% among 310,000;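 active = ratio B-score over 3 SD below the library mean, with starting fluorescence within 5 SD of its mean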;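 also: negative B-score means less thallium flux so channel inhibition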
hERG rescue – hERG rescue from dofetilide block, primary screen, cell-based, CHO-hERG, FluxOR thallium flux, dofetilide IC70 | dofetilide IC70 present | activation (rescue from dofetilide block), less the hit threshold, % at 10 µM | Voltage-gated inwardly rectifying potassium channel KCNH2 (Homo sapiens), Q12809 | AID 1511, 2009 | hit rate 0.51% among 310,000;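 active = activation above the mean of controls blocked by dofetilide plus 5 SD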;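 also: thallium influx through hERG after potassium depolarization seen as dye fluorescence rise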
Kir21 block – inhibitors of mouse Kir2.1 inward-rectifier potassium channel; Inward rectifier potassium channel 2 (Mus musculus), P35561; HEK293-Kir2.1, FluxOR thallium flux fluorescence; hits give low values; B-score at 10 µM; hit rate 0.85% among 310,000; AID 1672, 2009;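 active = fluorescence ratio B-score at or below minus 3 SD of library scores, with starting-brightness B-score within 2 SD, cut at about -4.2 in these data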;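 also: channel flux triggered by added potassium and thallium sulfate stimulus; B-score of peak minus minimum fluorescence over baseline after thallium stimulus; more negative B-score means stronger Kir2.1 block with less thallium influx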
Target sequence (P35561 whole entry, looked up): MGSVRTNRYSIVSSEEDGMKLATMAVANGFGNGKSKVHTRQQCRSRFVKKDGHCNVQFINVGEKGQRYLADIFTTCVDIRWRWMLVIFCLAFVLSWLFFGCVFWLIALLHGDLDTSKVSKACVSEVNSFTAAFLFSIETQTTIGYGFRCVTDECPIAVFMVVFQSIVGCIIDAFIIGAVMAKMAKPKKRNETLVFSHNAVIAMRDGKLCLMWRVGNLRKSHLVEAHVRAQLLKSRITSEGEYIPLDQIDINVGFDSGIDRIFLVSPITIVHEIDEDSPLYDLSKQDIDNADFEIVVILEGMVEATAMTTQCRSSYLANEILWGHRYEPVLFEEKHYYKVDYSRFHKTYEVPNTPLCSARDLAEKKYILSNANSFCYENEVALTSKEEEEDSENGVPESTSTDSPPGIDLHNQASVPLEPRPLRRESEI
KCNQ1 inh – inhibitors of human KCNQ1 channel, primary screen, cell-based, thallium flux, high-throughput. Potassium voltage-gated channel subfamily KQT member 1 (Homo sapiens), P51787. CHO-K1 KCNQ1, FluxOR thallium flux fluorescence; hits give high values. B-score at 10 µM. hit rate 1.3% among 310,000. AID 2642, 2010;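 active = compounds whose thallium flux B-score, printed positive for inhibition, exceeds three library SD while starting fluorescence stays within three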;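 also: channel opened by potassium depolarization with thallium stimulus after 20 min compound exposure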
KCNK3 confirm – retest of human KCNK3 channel inhibitors, confirmation, CHO cells, FluxOR thallium flux, triplicate; hit rate 99% among 2,400; shares compounds with KCNK3 block; AID 651638, 2012; ratio percent of control, % at 10 µM; FluxOR fluorescence; 0% buffer, 100% carvedilol maximal block;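 active = ratio percent of control, averaged over triplicates, above buffer control mean plus 5 SD, cut at about 64% in these data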;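 also: ratio is the fluorescence rise from min to max over baseline after thallium stimulus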
KCNK3 noninduced – thallium flux inhibition in non-induced cells, primary screen, counter-screen for KCNK3 inhibitor project, cell-based, non-induced KCNK3 line, FluxOR thallium, triplicate | shares compounds with KCNK3 block | non-induced KCNK3 parental cells; hits give low values | thallium flux ratio (lower = more inhibition) at 10 µM | hit rate 40% among 2,400 | AID 651747, 2012;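 active = thallium flux ratio, averaged over three wells, more than 5 SD below the buffer control mean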;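 also: host cells are CHO cells without KCNK3 induction; ratio is peak minus trough fluorescence over baseline then normalized to buffer controls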
Starred values were filed as active, the others as inactive; i = inactive; / = not tested or not shown.

SMILES	KCNK3 block	KCNQ1 act	KCNK9 inh	hERG rescue	Kir21 block	KCNQ1 inh	KCNK3 confirm	KCNK3 noninduced
Cc1ccccc1-n1nnnc1SCc1csc(-c2ccccc2)n1	-11*	i	i	-13	-0.87	i	105*	i
CCOC(=O)c1ccc(Nc2nc(N)c3cc(OC)c(OC)cc3n2)cc1	i	i	i	-4	-0.31	i	/	/
O=C(COC(=O)c1ccccc1-c1ccccc1[N+](=O)[O-])c1ccccc1	-11*	i	i	-4	2.9	i	92*	i
O=C(CCc1c[nH]c2ccccc12)OCc1cccc([N+](=O)[O-])c1	-9.4*	i	i	-10	0.43	i	83*	i
CCCCCn1c(N)c(-c2nc3ccccc3s2)c2c([N+](=O)[O-])nn(C)c(=O)c21	-11*	i	i	-43	-0.01	11*	102*	0.15*
O=C(N/N=C/c1cn(-c2ccccc2)nc1-c1cccnc1)c1ccccc1	-9.5*	i	i	-14	-0.19	i	98*	i
Cc1cccc(C2Nc3ccccc3C(=O)N2CCc2ccccc2)n1 (stereo not given)	i	i	i	-3	-2.3	i	/	/
Clc1ncnc2scc(-c3ccccc3)c12	i	i	i	-9	1.4	i	/	/
CC1=NN(C(=O)CSCc2ccccc2)C(O)(c2ccc(F)cc2)C1 (stereo not given)	-9.2*	i	-6.9*	-5	-1.2	i	95*	i
O=C(NC1CCN(C(=O)N2c3ccccc3Sc3ccccc32)CC1)c1ccccc1Cl	-10*	i	-7.3*	-3	-0.88	i	109*	i
O=C(CSc1nc2ccccc2c(=O)n1-c1ccccc1)N/N=C/C=C/c1ccccc1[N+](=O)[O-]	-9.1*	i	i	-16	-0.25	i	100*	i
COc1ccc(S(=O)(=O)N2CCCC2c2cccs2)cc1 (stereo not given)	i	i	i	-12	-3.5	i	/	/
CC(C)NCCCOc1ccc(C(C)(C)c2ccccc2)cc1	i	i	i	1	-2.4	i	/	/
CC(=O)C1=C(Nc2ccccc2)CC(C)(O)C(C(C)=O)C1c1ccccc1 (stereo not given)	-12*	i	i	-3	1.2	i	52*	i
COc1ccc(C2CC(=O)Oc3c(C(CCN4CCCCC4)c4ccc(N(C)C)cc4)c(OC)cc(OC)c32)cc1 (stereo not given)	i	i	i	-10	1.2	i	/	/
Cc1cc2ncn(CS(C)(=O)=O)c2cc1C	i	i	i	-14	0.27	i	/	/
CC[C@]12c3[nH]c4ccc(Cl)cc4c3CCN1C(=O)[C@@H](CC(=O)NC/C=C(\C)CCC=C(C)C)C[C@@H]2C(=O)N1CCN(C(=O)c2ccco2)CC1	i	/	/	/	/	/	/	/
COc1cccc(CN(C)C(=O)CN2C(=O)NC(c3ccccc3)(c3ccccc3)C2=O)c1OC	i	/	/	/	/	/	/	/
Cc1ccc2c(CN(C)Cc3cccc(Cl)c3)cc(=O)oc2c1C	-8.7*	i	i	-8	0.04	i	126*	i
COc1ccc(Cl)cc1NC(=O)CN(C)C(=O)c1sc2ccccc2c1Cl	-12*	/	/	/	/	/	112*	i
Cn1c(SCc2ccccc2Br)nc2ccccc2c1=O	-9*	i	i	-11	1.6	i	134*	i
CCn1c(SCC(=O)N/N=C(\C)c2ccco2)nnc1-c1ccccc1	i	i	i	-8	-0.07	i	/	/
Cc1cc2oc(=O)cc(CN(C)Cc3cccc(F)c3)c2cc1Cl	-11*	i	i	-11	-1.9	i	100*	i
Cc1cccc[n+]1CCCCCCCCCC[n+]1ccccc1C	i	i	i	-10	0.12	i	/	/
CN(C(=O)Nc1ccc(Cl)cc1Cl)[C@H]1c2cc(Br)ccc2OC[C@H]1CO	-8.9*	i	i	-10	0.02	i	100*	i
SMILES	KCNK3 block	KCNQ1 act	KCNK9 inh	hERG rescue	Kir21 block	KCNQ1 inh	KCNK3 confirm	KCNK3 noninduced
COc1ccc(Cl)c2sc(N3CCN(C(=O)c4ccco4)CC3)nc12	-10*	i	i	-18	0.54	i	86*	i
CC(=O)N(/N=C1/C(=O)Nc2ccccc21)c1ccccc1	-9*	i	i	-9	1.7	i	125*	0.12*
CC(CCc1ccccn1)(CCc1ccccn1)C(=O)c1ccccc1	i	/	/	/	/	/	/	/
CCCc1ccc2oc(C(=O)N(Cc3nccn3C)C(C)C)c(C)c2c1	-11*	i	i	-7	0.02	i	113*	i
CN1CCN(CC(O)COC(c2ccccc2)c2ccccc2)CC1 (stereo not given)	i	i	i	-7	-0.28	i	/	/
COc1ccc(-c2nc(C(=O)NCC3CCCO3)cc3c2[nH]c2ccccc23)cc1 (stereo not given)	i	i	i	-9	1.5	i	/	/
Cc1cc(C)c(C)c(S(=O)(=O)N2CCN(c3ccccn3)CC2)c1C	i	i	i	-9	-0.38	i	/	/
Cc1cccc(C)c1NC(=O)CN(C)CC(=O)Nc1ccc(F)c(Cl)c1	-12*	i	i	2	0.09	i	82*	i
CC(=O)N(C1=C(Cl)C(=O)c2ccccc2C1=O)C1CCCCC1	-12*	i	-6.9*	-38	-2.8	i	140*	0.087*
CC(=O)Nc1ccccc1OCCOc1ccc(Br)cc1	-12*	i	i	-3	1.9	i	99*	i
CCn1c(O)c(/C=N/N=C/c2ccccc2)c2ccc(C3=NNC(=O)CC3)cc21	-8.9*	i	i	-22	-0.16	i	131*	0.12*
CC1=C(C(=O)Nc2ccccc2)C(c2ccco2)C(C#N)=C(SCC(=O)Nc2cccc(C)c2C)N1 (stereo not given)	i	i	i	-7	0.17	i	/	/

Screening results: PubChem BioAssay, Johns Hopkins Ion Channel Center
